Test [1] deals with U-937. Nature of the test: Cytotoxicity against human U937 cells assessed as cell survival after 24 hrs by XTT assay. The format is functional, cell-based.
Test [2] can be described thus: Cell cycle arrest in human U937 cells assessed as accumulation at subG1 phase at 2 ug/ml after 24 hrs by propidium iodide staining-based flow cytometric analysis (reference value: 15.1%). The format is functional. Conditions: U-937. The procedure, abridged: (§1)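 U937 cells in complete RPMI 1640 (10% FBS, 25 mM HEPES, 2 mM glutamine) seeded at 2 × 10^6 cells/ml in flasks, recovered 24 h, then treated with compounds in DMSO (2 µg/ml). Cisplatin (10 µM) served as positive control and DMSO as negative control. Cells were harvested at 24 or 48 h and stained with propidium iodide. Phase percentages were gated on singlet cells by flow cytometry. Three independent experiments.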

Test [3] in a line: Cell cycle arrest in human U937 cells assessed as accumulation at G0/G1 phase at 2 ug/ml after 24 hrs by propidium iodide staining-based flow cytometric analysis (reference value: 41.7%). The conditions noted are these: U-937. Format: functional. The procedure, abridged: as §1
Test [4] is described as follows: Cell cycle arrest in human U937 cells assessed as accumulation at S phase at 2 ug/ml after 24 hrs by propidium iodide staining-based flow cytometric analysis (reference value: 30.7%). The format is functional. The conditions noted are these: U-937. In outline: as §1
Test [5] in a line: Cell cycle arrest in human U937 cells assessed as accumulation at G2/M phase at 2 ug/ml after 24 hrs by propidium iodide staining-based flow cytometric analysis (reference value: 12.5%). Format: functional. The conditions noted are these: U-937. The procedure, abridged:
as §1

Test [6] in a line: Cell cycle arrest in human U937 cells assessed as accumulation at subG1 phase at 2 ug/ml after 48 hrs by propidium iodide staining-based flow cytometric analysis (reference value: 1.1%). Format: functional. Conditions: U-937. In outline: as §1
Test [7] can be described thus: Cell cycle arrest in human U937 cells assessed as accumulation at G0/G1 phase at 2 ug/ml after 48 hrs by propidium iodide staining-based flow cytometric analysis (reference value: 54.6%). The format is functional. Conditions: U-937. In outline: as §1
A short description of test [8]: Cell cycle arrest in human U937 cells assessed as accumulation at S phase at 2 ug/ml after 48 hrs by propidium iodide staining-based flow cytometric analysis (reference value: 25.7%). The format is functional. The conditions noted are these: U-937. The procedure, abridged: as §1
A short description of test [9]: Cell cycle arrest in human U937 cells assessed as accumulation at G2/M phase at 2 ug/ml after 48 hrs by propidium iodide staining-based flow cytometric analysis (reference value: 16.6%). Format: functional. The conditions noted are these: U-937. The procedure, abridged:
as §1

The test system of test [10] is U-937. Nature of the test: Induction of apoptosis in human U937 cells assessed as necrotic cells at 2 ug/ml after 24 hrs by annexin V-FITC/propidium iodide staining-based flow cytometry (reference value: 24.7%). Format: functional.
Test [11] deals with U-937. Nature of the test: Induction of apoptosis in human U937 cells assessed as late apoptotic cells at 2 ug/ml after 24 hrs by annexin V-FITC/propidium iodide staining-based flow cytometry (reference value: 3%). Format: functional.
The test system of test [12] is U-937. In words: Induction of apoptosis in human U937 cells assessed as early apoptotic cells at 2 ug/ml after 24 hrs by annexin V-FITC/propidium iodide staining-based flow cytometry (reference value: 6.3%). The format is functional.
The subject of test [13] is U-937. In words: Induction of apoptosis in human U937 cells assessed as viable cells at 2 ug/ml after 24 hrs by annexin V-FITC/propidium iodide staining-based flow cytometry (reference value: 66%). Format: functional. The conditions noted are these: U-937, 24 h, read-out: Activity.
Test [14] relates to U-937. Nature of the test: Induction of apoptosis in human U937 cells assessed as necrotic cells at 2 ug/ml after 48 hrs by annexin V-FITC/propidium iodide staining-based flow cytometry (reference value: 1.4%). The format is functional.
Test [15] has as its system U-937. Nature of the test: Induction of apoptosis in human U937 cells assessed as late apoptotic cells at 2 ug/ml after 48 hrs by annexin V-FITC/propidium iodide staining-based flow cytometry (reference value: 11.7%). The format is functional.
Test [16] deals with U-937. In words: Induction of apoptosis in human U937 cells assessed as early apoptotic cells at 2 ug/ml after 48 hrs by annexin V-FITC/propidium iodide staining-based flow cytometry (reference value: 5.7%). Format: functional.
Test [17] deals with U-937. In words: Induction of apoptosis in human U937 cells assessed as viable cells at 2 ug/ml after 48 hrs by annexin V-FITC/propidium iodide staining-based flow cytometry (reference value: 81.3%). Format: functional. The conditions noted are these: U-937, 48 h, read-out: Activity.
In test [18] the test system is U-937. In words: Induction of apoptosis in human U937 cells assessed as caspase 3/7 activation at 2 ug/ml after 24 hrs by fluorescence reader relative to control. The format is functional. The procedure, abridged:
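U937 cells (2 × 10^6/ml, 24 h recovery) were exposed for 24 h to compounds in DMSO (2 µg/ml), with cisplatin 10 µM and DMSO controls. Cells were pelleted and resuspended in RPMI, at least 2 × 10^5 cells per well. (DEVD)2 substrate was added and cells incubated 2 h at 37 °C, 5% CO2, resuspended every 20 min. Fluorescence was read at 544/590 and 544/620 nm.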

Test [19] is described as follows: Cytotoxicity against human SNO cells assessed as cell survival after 48 hrs by XTT assay.
Test [20] deals with MCF7. In words: Cytotoxicity against human MCF7 cells assessed as cell survival after 48 hrs by XTT assay. The conditions noted are these: MCF7, 48 h.
Test [21] deals with HeLa. In words: Cytotoxicity against human HeLa cells assessed as cell survival after 48 hrs by XTT assay.
Test [22] relates to DU-145. Nature of the test: Cytotoxicity against human DU145 cells assessed as cell survival after 48 hrs by XTT assay. Conditions: DU-145, 48 h.
Test [23] relates to PBMC. Nature of the test: Cytotoxicity against human PBMC assessed as cell survival after 24 hrs by fluorescence assay.

pIC50: −log10 of the molar value.

As for `Cc1cc(O)c2c(c1F)C(=O)C=CC2=O`, the Activity entry in [1] is “Not toxic”; in test [2], 8.2%; in test [3], 69.2%; in test [4], 17.4%; in test [5], 4.7%; in test [6], 11.8%. In addition, the Activity was found to be 64.8% in [7]; 15.9% in test [8]; 6.9% in test [9]; 61.1% in test [10]; 34.2% in test [11]; 10.2% in test [12]. Further, the Activity in test [14] is reported as 53.9%; in test [15], 42.6%; in test [16], 1%; in [18] it was -5.21%. The viability at 2 µg/mL was 4.5% in [13] and 1.6% in [17]. Moreover, the pIC50 in test [19] was 4.72; in test [20] it was 4.69; in test [21], 4.99; in test [22], 4.81; in test [23], 3.72.

Source of the values: ChEMBL document CHEMBL3351895, “Cytotoxicity of synthesized 1,4-naphthoquinone analogues on selected human cancer cell lines” (Bioorg Med Chem, 2014).
